Assay results published in ChEMBL document CHEMBL4406921, “Discovery of Axelopran (TD-1211): A Peripherally Restricted μ-Opioid Receptor Antagonist” (ACS Med Chem Lett, 2019).

How the values were obtained:
Mu-type opioid receptor [1] = biological target: T1, Mu-type opioid receptor (Homo sapiens, UniProt P35372); experiment: Displacement of [3H]-DPN from recombinant human mu opioid receptor expressed in CHO-K1 cell membranes by radioligand binding assay
Procedure, shortened: (§1)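 Membranes from CHO-K1 cells stably transfected with human recombinant μ or δ receptor, or guinea pig κ receptor; competition with [3H]-DPN radioligand; affinity reported as pKi.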

[2] = biological target: Delta-type opioid receptor (Homo sapiens, UniProt P41143); experiment: Displacement of [3H]-DPN from recombinant human delta opioid receptor expressed in CHO-K1 cell membranes by radioligand binding assay; procedure, shortened: as §1
[3] = biological target: Kappa-type opioid receptor (Cavia porcellus, UniProt P41144); experiment: Displacement of [3H]-DPN from guinea pig kappa opioid receptor expressed in CHO-K1 cell membranes by radioligand binding assay; procedure, shortened: as §1
Mu-type opioid receptor [4] = biological target: T1, Mu-type opioid receptor; experiment: Antagonist activity at human recombinant mu opioid receptor expressed in CHO-K1 cell membranes assessed as intrinsic activity at 10 pM to 20 uM incubated for 30 mins in presence of Eu-GTP by DELFIA GTP binding assay relative to DAMGO
[5] = Half life in rat liver microsomes at 15 uM; assay type: ADME, Microsome
[6] = Half life in rat liver microsomes at 3 uM; assay type: ADME, Microsome
[7] = Half life in dog liver microsomes at 3 uM; assay type: ADME, Canis lupus familiaris, Microsome
[8] = Half life in human liver microsomes at 3 uM; assay type: ADME, Microsome
[9] = Permeability coefficient, Kp in human Caco2 cells; assay type: ADME, cell-based; conditions: Caco-2, read-out: Kp
[10] = Cmax in Sprague-Dawley rat at 10 mg/kg, po administered via gavage; assay type: ADME, organism-based; set-up: dose 10 mg/kg, route oral; conditions: in vivo
[11] = AUC(0 to t) in Sprague-Dawley rat at 10 mg/kg, po administered via gavage; assay type: ADME, organism-based; conditions: in vivo
[12] = Oral bioavailability in Sprague-Dawley rat at 10 mg/kg administered via gavage; assay type: ADME, organism-based; conditions: in vivo
Mus musculus [13] = experiment: Inhibition of morphine-induced delays in intestinal transit in po dosed ICR mouse administered via gavage pretreated with compound and 30 mins later injected with morphine followed 5 mins later by ingestion of test meal and measured after 60 mins; assay type: functional; conditions: read-out: ID50 (the source's name)
Procedure, shortened: (§2)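 Mice dosed orally; reversal of morphine-induced delay in intestinal transit, delay in gastric emptying, or hot plate antinociception measured; dose-dependent responses fitted to give ID50 in mg/kg.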

Mus musculus [14] = experiment: Inhibition of morphine-induced delays in gastric emptying in po dosed ICR mouse administered via gavage pretreated with compound and 30 mins later injected with morphine followed 5 mins later by ingestion of test meal and measured after 60 mins; assay type: functional; conditions: read-out: ID50 (the source's name); procedure, shortened: as §2
Mus musculus [15] = experiment: Inhibition of morphine-induced antinociceptive activity in po dosed ICR mouse administered via gavage pretreated with compound and 30 mins later injected with morphine and measured after 30 mins by hot plate test; assay type: functional; conditions: read-out: ID50 (the source's name); procedure, shortened: as §2
Mus musculus [16] = organism: Mus musculus; experiment: Peripheral selectivity index, ratio of ID50 for inhibition of morphine-induced antinociceptive activity in ICR mouse to ID50 for inhibition of morphine-induced delays in intestinal transit in ICR mouse; assay type: functional
Procedure, shortened: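 Mice were dosed orally with antagonist at several doses and challenged with morphine. ID50 values were taken from dose-dependent reversal of morphine-induced hot plate antinociception (CNS) and of morphine-induced delay in intestinal transit (peripheral). The index is the hot plate ID50 divided by the intestinal transit ID50.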

Mus musculus [17] = organism: Mus musculus; experiment: Peripheral selectivity index, ratio of ID50 for inhibition of morphine-induced delays in gastric emptying in ICR mouse to ID50 for inhibition of morphine-induced delays in intestinal transit in ICR mouse; assay type: functional
[18] = Oral bioavailability in human; assay type: ADME, organism-based; conditions: in vivo

Chain of Delta-type opioid receptor (P41143 whole entry): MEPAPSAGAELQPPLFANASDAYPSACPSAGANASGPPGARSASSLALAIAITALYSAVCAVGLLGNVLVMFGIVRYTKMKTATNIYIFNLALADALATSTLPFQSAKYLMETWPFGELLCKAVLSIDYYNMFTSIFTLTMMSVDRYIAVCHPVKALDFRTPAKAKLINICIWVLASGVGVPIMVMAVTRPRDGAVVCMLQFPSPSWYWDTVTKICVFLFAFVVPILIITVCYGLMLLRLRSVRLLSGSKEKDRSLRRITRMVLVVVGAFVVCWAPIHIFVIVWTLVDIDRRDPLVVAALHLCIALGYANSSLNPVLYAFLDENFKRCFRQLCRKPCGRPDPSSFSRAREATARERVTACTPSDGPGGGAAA
Chain of Kappa-type opioid receptor (P41144 whole entry): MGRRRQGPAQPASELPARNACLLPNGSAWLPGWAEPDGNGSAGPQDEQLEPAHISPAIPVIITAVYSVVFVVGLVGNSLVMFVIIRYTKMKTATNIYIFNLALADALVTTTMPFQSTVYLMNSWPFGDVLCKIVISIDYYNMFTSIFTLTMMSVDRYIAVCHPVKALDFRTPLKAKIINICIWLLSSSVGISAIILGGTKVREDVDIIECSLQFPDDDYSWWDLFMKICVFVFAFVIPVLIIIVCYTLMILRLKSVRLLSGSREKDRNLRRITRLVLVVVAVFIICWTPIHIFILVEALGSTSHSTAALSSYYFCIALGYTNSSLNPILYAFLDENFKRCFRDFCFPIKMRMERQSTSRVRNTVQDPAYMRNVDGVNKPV
T1 sequence (P35372 whole entry): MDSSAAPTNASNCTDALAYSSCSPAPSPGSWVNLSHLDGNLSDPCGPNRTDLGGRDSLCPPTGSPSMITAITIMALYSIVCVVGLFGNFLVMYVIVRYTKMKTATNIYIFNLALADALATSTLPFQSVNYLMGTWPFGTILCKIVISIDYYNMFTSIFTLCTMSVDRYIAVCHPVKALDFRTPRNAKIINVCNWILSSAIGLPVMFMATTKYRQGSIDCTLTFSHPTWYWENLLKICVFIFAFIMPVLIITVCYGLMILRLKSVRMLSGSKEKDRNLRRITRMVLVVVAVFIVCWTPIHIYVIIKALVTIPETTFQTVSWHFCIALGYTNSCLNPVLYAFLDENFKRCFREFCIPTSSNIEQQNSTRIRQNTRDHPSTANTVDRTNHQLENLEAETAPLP

Q: With `NC(=O)c1cccc([C@H]2C[C@H]3CC[C@@H](C2)N3CCN(CC2CCCCC2)C(=O)C(F)(F)F)c1` as the molecule, how does the Ki (Mu-type opioid receptor [1]) read?
A: 0.794 nM

Q: And the Ki [2]?
A: 10 nM

Q: And the Ki [3]?
A: 1 nM

Q: And the Intrinsic activity (Mu-type opioid receptor [4])?
A: 9%

Q: What about the half-life at 15 µM [5] of the same molecule?
A: 3 min

Q: With `NC(=O)c1cccc([C@H]2C[C@H]3CC[C@@H](C2)N3CCNCC2CCCCC2)c1` as the molecule, how does the Ki (Mu-type opioid receptor [1]) read?
A: 0.251 nM

Q: What about the Ki [2] of the same molecule?
A: 6.31 nM

Q: And the Ki [3]?
A: 0.158 nM

Q: And the Intrinsic activity (Mu-type opioid receptor [4])?
A: 12%

Q: And the half-life at 15 µM [5]?
A: 42 min

Q: Which Ki (Mu-type opioid receptor [1]) does the source give for `C[C@H]1CN(C[C@H](Cc2ccccc2)C(=O)NCC(=O)O)CC[C@H]1c1cccc(O)c1` here?
A: 0.316 nM

Q: And the Ki [2]?
A: 5.01 nM

Q: What about the Ki [3] of the same molecule?
A: 5.01 nM

Q: And the Intrinsic activity (Mu-type opioid receptor [4])?
A: -7%

Q: What about the half-life at 3 µM [6] of the same molecule?
A: > 90 min

Q: And the half-life at 3 µM [7]?
A: > 90 min

Q: And the half-life at 3 µM [8]?
A: > 90 min

Q: And the Papp [9]?
A: 3 ×10⁻⁶ cm/s

Q: And the Cmax [10]?
A: 10 ng/mL

Q: What about the AUC(0-t) [11] of the same molecule?
A: 2 ng·h/mL

Q: And the bioavailability [12]?
A: 0.1%

Q: And the ED50 (Mus musculus [13])?
A: 2.5 mg/kg

Q: What about the ED50 (Mus musculus [14]) of the same molecule?
A: 0.6 mg/kg

Q: What about the ED50 (Mus musculus [15]) of the same molecule?
A: > 20 mg/kg

Q: What about the “Selectivity Index” value (Mus musculus [16]) of the same molecule?
A: >8

Q: And the “Selectivity Index” value (Mus musculus [17])?
A: >33

Q: What about the bioavailability [18] of the same molecule?
A: 6%
